From ChEMBL document CHEMBL2069269, “Anti-inflammatory Effect of a Cell-Penetrating Peptide Targeting the Nrf2/Keap1 Interaction” (2012)
One block for each compound: values may come before it. Activity calls are given as the source filed them. The calls are words filed in the database; no cut-off is given here. Where a SMILES comes first, the peptide text is derived from it.

What was measured:
[1] = target: Kelch-like ECH-associated protein 1 (Homo sapiens) (UniProt Q14145); assay: Inhibition of Keap1 interaction with Nrf2 in human THP1 cells assessed as increase in HO-1 mRNA expression at 100 uM from 3 to 6 hrs by qRT-PCR analysis; format: cell-based; settings: THP-1
Chain of Kelch-like ECH-associated protein 1 (Homo sapiens) (Q14145 whole entry): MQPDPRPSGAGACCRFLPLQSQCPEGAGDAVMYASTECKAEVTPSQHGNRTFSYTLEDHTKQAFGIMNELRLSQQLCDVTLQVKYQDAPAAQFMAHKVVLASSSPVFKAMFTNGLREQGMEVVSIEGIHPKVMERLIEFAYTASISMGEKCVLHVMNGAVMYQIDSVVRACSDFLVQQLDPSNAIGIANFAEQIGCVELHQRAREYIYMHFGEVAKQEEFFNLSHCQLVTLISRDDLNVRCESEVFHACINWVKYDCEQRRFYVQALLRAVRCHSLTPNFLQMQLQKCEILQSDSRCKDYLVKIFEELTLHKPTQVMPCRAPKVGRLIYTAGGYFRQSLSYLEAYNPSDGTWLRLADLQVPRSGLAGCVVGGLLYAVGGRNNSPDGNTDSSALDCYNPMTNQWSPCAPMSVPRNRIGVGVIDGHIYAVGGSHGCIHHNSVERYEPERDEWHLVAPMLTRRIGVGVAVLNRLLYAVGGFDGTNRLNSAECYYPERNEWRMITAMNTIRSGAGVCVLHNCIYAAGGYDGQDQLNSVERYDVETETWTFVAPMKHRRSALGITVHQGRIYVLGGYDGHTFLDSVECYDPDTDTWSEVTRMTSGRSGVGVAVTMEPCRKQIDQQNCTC
In short: (§1)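 Human THP-1 monocytes were incubated with peptide over a time course. HO-1 mRNA was measured by qRT-PCR and normalised to GAPDH mRNA. Data are means ± SEM, n = 3. A dose series of 7.5, 18.75, 37.5 and 75 μM was also tested by the same read-out.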

[2] = target: Kelch-like ECH-associated protein 1 (Homo sapiens) (UniProt Q14145); assay: Inhibition of Keap1 interaction with Nrf2 in human THP1 cells assessed as increase in Nrf2 protein expression at 100 uM from 1 to 6 hrs by Western blot analysis; format: cell-based; settings: THP-1
In short: (§2)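 THP-1 cells were incubated with peptide over a time course, alongside a peptide scrambled in the Keap1-binding 14mer region. Nrf2 protein was detected in cell lysates by Western blot.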

[3] = target: Kelch-like ECH-associated protein 1 (Homo sapiens) (UniProt Q14145); assay: Inhibition of Keap1 interaction with Nrf2 in human THP1 cells assessed as increase in HO-1 mRNA expression at 100 uM from 2 to 8 hrs by qRT-PCR analysis; format: cell-based; settings: THP-1; in short: as §1
[4] = target: Kelch-like ECH-associated protein 1 (Homo sapiens) (UniProt Q14145); assay: Inhibition of Keap1 interaction with Nrf2 in human THP1 cells assessed as increase in HO-1 protein expression at 100 uM at 9 to 16 hrs by Western blot analysis; format: cell-based; settings: THP-1
In short: (§3)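 THP-1 monocytes were treated with peptide or the scrambled-sequence control peptide over a time course. HO-1 protein was assessed by Western blot. The blot shown is representative of n = 3 experiments.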

[5] = target: Kelch-like ECH-associated protein 1 (Homo sapiens) (UniProt Q14145); assay: Inhibition of Keap1 interaction with Nrf2 in human THP1 cells assessed as increase in Nrf2 protein expression at 100 uM after 3 hrs by Western blot analysis; format: cell-based; settings: THP-1; in short: as §2
THP-1 [6] = assay: Upregulation of Nrf2 mRNA expression in human THP1 cells at 100 uM by qRT-PCR analysis; format: functional, cell-based
[7] = target: Kelch-like ECH-associated protein 1 (Homo sapiens) (UniProt Q14145); assay: Inhibition of Keap1 interaction with Nrf2 in human THP1 cells assessed as increase in HO-1 mRNA expression at 75 uM at 6 hrs by qRT-PCR analysis relative to control; format: cell-based; settings: THP-1; in short: as §1
[8] = target: Kelch-like ECH-associated protein 1 (Homo sapiens) (UniProt Q14145); assay: Inhibition of Keap1 interaction with Nrf2 in human THP1 cells assessed as increase in HO-1 protein expression at 100 uM at 12 hrs by Western blot analysis; format: cell-based; settings: THP-1; in short: as §3
[9] = target: Kelch-like ECH-associated protein 1 (Homo sapiens) (UniProt Q14145); assay: Inhibition of Keap1 interaction with Nrf2 in human THP1 cells assessed as increase in HO-1 protein expression by Western blot analysis; format: cell-based; settings: THP-1; in short: as §3
[10] = target: Kelch-like ECH-associated protein 1 (Homo sapiens) (UniProt Q14145); assay: Inhibition of Keap1 interaction with Nrf2 in human THP1 cells assessed as increase in HO-1 protein expression at 37.5 uM by Western blot analysis; format: cell-based; settings: THP-1
THP-1 [11] = assay: Antiinflammatory activity in human THP1 cells assessed as inhibition of LPS-induced TNFalpha mRNA expression at 100 uM incubated for 4 hrs prior to LPS-stimulation measured after 3 hrs by qRT-PCR analysis

inhibition [1]: Active
SMILES: CC(C)C[C@H](NC(=O)[C@H](CCCNC(=N)N)NC(=O)[C@H](CCCNC(=N)N)NC(=O)[C@H](CCCNC(=N)N)NC(=O)[C@H](CCC(N)=O)NC(=O)[C@H](CCCNC(=N)N)NC(=O)[C@H](CCCNC(=N)N)NC(=O)[C@H](CCCCN)NC(=O)[C@H](CCCCN)NC(=O)[C@H](CCCNC(=N)N)NC(=O)CNC(=O)[C@@H](N)Cc1ccc(O)cc1)C(=O)N[C@@H](CC(=O)O)C(=O)N[C@@H](CCC(=O)O)C(=O)N[C@@H](CCC(=O)O)C(=O)N[C@H](C(=O)NCC(=O)N[C@@H](CCC(=O)O)C(=O)N[C@@H](Cc1ccccc1)C(=O)N[C@@H](CC(C)C)C(=O)N1CCC[C@H]1C(=O)O)[C@@H](C)O

inhibition [2]: inactive
inhibition [3]: inactive
inhibition [4]: inactive
SMILES: CC[C@H](C)[C@H](NC(=O)[C@H](CC(=O)O)NC(=O)[C@@H](NC(=O)CNC(=O)[C@H](Cc1ccccc1)NC(=O)[C@H](CCC(=O)O)NC(=O)[C@H](CCCNC(=N)N)NC(=O)[C@H](CCCNC(=N)N)NC(=O)[C@H](CCCNC(=N)N)NC(=O)[C@H](CCC(N)=O)NC(=O)[C@H](CCCNC(=N)N)NC(=O)[C@H](CCCNC(=N)N)NC(=O)[C@H](CCCCN)NC(=O)[C@H](CCCCN)NC(=O)[C@H](CCCNC(=N)N)NC(=O)CNC(=O)[C@@H](N)Cc1ccc(O)cc1)[C@@H](C)O)C(=O)N[C@@H](CCC(N)=O)C(=O)N[C@@H](CC(C)C)C(=O)N[C@H](C(=O)N[C@@H](CCC(=O)O)C(=O)N1CCC[C@H]1C(=O)N[C@@H](CCC(N)=O)C(=O)N[C@@H](CC(C)C)C(=O)N[C@@H](CCC(=O)O)C(=O)O)[C@@H](C)CC (H-YGRKKRRQRRREFGTDIQLIEPQLE-OH)

inhibition [1]: inactive
SMILES: CC(C)C[C@H](NC(=O)[C@H](Cc1ccccc1)NC(=O)[C@H](CCC(=O)O)NC(=O)CNC(=O)[C@@H](NC(=O)[C@H](CCC(=O)O)NC(=O)[C@H](CCC(=O)O)NC(=O)[C@H](CC(=O)O)NC(=O)[C@H](CC(C)C)NC(=O)[C@H](CCC(N)=O)NC(=O)[C@H](CC(C)C)NC(=O)[C@H](CCC(N)=O)NC(=O)[C@H](C)NC(=O)[C@H](Cc1ccccc1)NC(=O)[C@H](Cc1ccccc1)NC(=O)[C@H](C)NC(=O)[C@H](CCCNC(=N)N)NC(=O)[C@H](CCCNC(=N)N)NC(=O)[C@H](CCCNC(=N)N)NC(=O)[C@H](CCC(N)=O)NC(=O)[C@H](CCCNC(=N)N)NC(=O)[C@H](CCCNC(=N)N)NC(=O)[C@H](CCCCN)NC(=O)[C@H](CCCCN)NC(=O)[C@H](CCCNC(=N)N)NC(=O)CNC(=O)[C@@H](N)Cc1ccc(O)cc1)[C@@H](C)O)C(=O)O (H-YGRKKRRQRRRAFFAQLQLDEETGEFL-OH)

inhibition [1]: inactive
inhibition [5]: Active
fold change (FC) [7]: 24
inhibition [8]: Active
inhibition [9]: Dose-dependent effect
inhibition [10]: Active
SMILES: CC[C@H](C)[C@H](NC(=O)[C@@H]1CCCN1C(=O)[C@H](CC(C)C)NC(=O)[C@H](Cc1ccccc1)NC(=O)[C@H](CCC(=O)O)NC(=O)CNC(=O)[C@@H](NC(=O)[C@H](CCC(=O)O)NC(=O)[C@H](CCC(=O)O)NC(=O)[C@H](CC(=O)O)NC(=O)[C@H](CC(C)C)NC(=O)[C@H](CCC(N)=O)NC(=O)[C@H](CC(C)C)NC(=O)[C@H](CCCNC(=N)N)NC(=O)[C@H](CCCNC(=N)N)NC(=O)[C@H](CCCNC(=N)N)NC(=O)[C@H](CCC(N)=O)NC(=O)[C@H](CCCNC(=N)N)NC(=O)[C@H](CCCNC(=N)N)NC(=O)[C@H](CCCCN)NC(=O)[C@H](CCCCN)NC(=O)[C@H](CCCNC(=N)N)NC(=O)CNC(=O)[C@@H](N)Cc1ccc(O)cc1)[C@@H](C)O)C(=O)N[C@@H](CCC(N)=O)C(=O)O
Activity (THP-1 [6]): inactive
inhibition at 100 µM (THP-1 [11]): 61%

inhibition [3]: inactive
SMILES: CC[C@H](C)[C@H](NC(=O)[C@@H]1CCCN1C(=O)[C@H](CC(C)C)NC(=O)[C@H](Cc1ccccc1)NC(=O)[C@H](CCC(=O)O)NC(=O)CNC(=O)[C@@H](NC(=O)[C@H](CCC(=O)O)NC(=O)[C@H](CCC(=O)O)NC(=O)[C@H](CC(=O)O)NC(=O)[C@H](CC(C)C)NC(=O)[C@H](CCC(N)=O)NC(=O)[C@@H](N)CC(C)C)[C@@H](C)O)C(=O)N[C@@H](CCC(N)=O)C(=O)O
